Results as given in ChEMBL document CHEMBL4138242, “Synthesis and antibacterial evaluation of novel cationic chalcone derivatives possessing broad spectrum antibacterial activity” (Eur J Med Chem, 2018).
Calls of active or inactive are those of the source. No cut-off for these calls is given here.

Key:
Escherichia coli [1] = experiment: Disruption of 72 hrs cultured Escherichia coli ATCC 25922 biofilm assessed as decrease in cell viability in biofilm after 24 hrs by crystal violet staining-based assay; assay type: functional, organism-based
Staphylococcus aureus [2] = experiment: Bactericidal activity against methicillin-resistant Staphylococcus aureus in presence of 50% sheep blood after 20 to 24 hrs; assay type: functional; conditions: read-out: MBC99.9
Summary of the method: (§1)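 MRSA at 10⁵ CFU/mL in 50% MHB plus 50% sheep serum, plasma or defibrinated blood; serum and plasma were obtained by centrifugation at 3,500 rpm for 10 min. Aqueous dilutions prepared at 512-4 µg/mL were added 1:3 to the suspension and incubated for 20-24 h at 37 °C. Well contents (20 µL) were plated on MHA for 20-24 h, and MBC was the concentration giving no colonies.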

Escherichia coli [3] = experiment: Antibacterial activity against Escherichia coli ATCC 25922 after 16 to 20 hrs by broth microdilution method; assay type: functional
Summary of the method: (§2)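 Broth microdilution per CLSI. Bacteria grown 4-6 h (about 10⁸ CFU/mL), then diluted to about 10⁶ CFU/mL. Medium: Mueller-Hinton broth, except Luria-Bertani broth for E. coli. Compounds in sterile water, twofold series 256-0.5 µg/mL, mixed 1:1 with inoculum, 37 °C for 16-20 h. MIC is the lowest concentration without visible growth. Duplicate wells; experiment repeated at least twice.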

Staphylococcus aureus [4] = experiment: Antibacterial activity against methicillin-resistant Staphylococcus aureus clinical isolate 1208143 after 16 to 20 hrs by broth microdilution method; assay type: functional
Summary of the method: (§3)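 CLSI broth microdilution in Mueller-Hinton broth. A 4-6 h culture was diluted to about 10⁶ CFU/mL and mixed 1:1 with compound dilutions prepared at 256 to 0.5 µg/mL from aqueous stocks. Plates were incubated at 37 °C for 16-20 h and read visually for MIC. Each concentration was run in duplicate, and the experiment was repeated at least twice. Vancomycin and meropenem were comparators.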

Enterococcus faecalis = experiment: Antibacterial activity against Enterococcus faecalis ATCC 29212 after 16 to 20 hrs by broth microdilution method; assay type: functional; summary of the method: as §2
Staphylococcus aureus [5] = experiment: Antibacterial activity against methicillin-resistant Staphylococcus aureus clinical isolate 1105183 cono7 after 16 to 20 hrs by broth microdilution method; assay type: functional; summary of the method: as §3
Salmonella enterica = experiment: Antibacterial activity against Salmonella enterica ATCC 13076 after 16 to 20 hrs by broth microdilution method; assay type: functional; summary of the method: as §2
Staphylococcus aureus [6] = experiment: Antibacterial activity against methicillin-resistant Staphylococcus aureus clinical isolate 1104060 after 16 to 20 hrs by broth microdilution method; assay type: functional; summary of the method: as §3
Staphylococcus aureus [7] = experiment: Antibacterial activity against Staphylococcus aureus ATCC 29213 after 16 to 20 hrs by broth microdilution method; assay type: functional; summary of the method: as §2
Staphylococcus aureus [8] = experiment: Antibacterial activity against methicillin-resistant Staphylococcus aureus clinical isolate 0906202 after 16 to 20 hrs by broth microdilution method; assay type: functional; summary of the method: as §3
HeLa [9] = experiment: Cytotoxicity against human HeLa cells assessed as effect on cell morphology at 2 to 4 times MIC after 24 hrs by electron scanning microscopic method; assay type: cell-based
Summary of the method: (§4)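 HeLa cells in DMEM with 10% FBS (37 °C, 5% CO₂), seeded in 12-well plates and left to adhere overnight. Treated 24 h with compound at 2× and 4× MIC; untreated and 0.1% Triton X-100 controls. Cells washed with PBS and imaged for morphology. For live/dead imaging, stained with 2 µM calcein AM and 4.5 µM PI for 15 min at 37 °C.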

Staphylococcus aureus [10] = experiment: Bactericidal activity against Staphylococcus aureus ATCC 29213 at 6 times MIC after 3 hrs by time-kill assay (reference value: 10^6.1 CFU/ml); assay type: functional
Summary of the method: (§5)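 Overnight cultures diluted 1:10,000 in MHB and grown at 37 °C, 225 rpm, for 2 h (early exponential) or 5 h (late exponential). Cells exposed to compound at 6× or 8× MIC in tubes at 37 °C, 225 rpm. At intervals, aliquots were spun, resuspended in PBS, tenfold diluted, plated on MHA overnight at 37 °C and counted as CFU/mL. Biological replicates.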

Staphylococcus aureus [11] = experiment: Antibacterial activity against methicillin-resistant Staphylococcus aureus clinical isolate 1207007 after 16 to 20 hrs by broth microdilution method; assay type: functional; summary of the method: as §3
HeLa [12] = experiment: Cytotoxicity against human HeLa cells at 2 to 4 times MIC after 24 hrs by calcein AM/propidium iodide staining-based fluorescence microscopic method; assay type: cell-based; summary of the method: as §4
Escherichia coli [13] = experiment: Induction of inner membrane permeabilization in Escherichia coli ATCC 25922 at 10 to 20 ug/ml measured every 2 mins for 12 mins by propidium iodide staining-based fluorescence assay; assay type: functional, organism-based
Summary of the method: (§6)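 Mid-log cells (~10⁸ CFU/mL) were suspended in PBS (S. aureus) or HEPES/glucose/KCl (E. coli). They were preincubated with propidium iodide for 30 min (S. aureus) or 40 min (E. coli), and baseline fluorescence was read for 8 min. Compound was added to 20 µg/mL final, and fluorescence (ex 535/em 617 nm) was read every 2 min for 12 min.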

Escherichia coli [14] = experiment: Induction of cytoplasmic membrane depolarization in Escherichia coli ATCC 25922 at 10 to 20 ug/ml measured every 2 mins for 12 mins by DiSC35 dye-based fluorescence assay; assay type: functional, organism-based
Summary of the method: (§7)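 Mid-log cells (~10⁸ CFU/mL) were suspended in PBS (S. aureus) or HEPES/glucose/KCl with EDTA (E. coli). They were preloaded with DiSC3(5) for 30 min (S. aureus) or 40 min (E. coli), and baseline fluorescence was read for 8 min. Compound was added to 20 µg/mL final, and fluorescence (ex 622/em 670 nm) was read every 2 min for 12 min. Water served as control.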

Escherichia coli [15] = experiment: Bactericidal activity against Escherichia coli ATCC 25922 at 6 to 8 times MIC after 6 hrs by time-kill assay; assay type: functional, organism-based; summary of the method: as §5
[16] = Hemolytic activity in sheep RBC after 1 hr; assay type: ADME, cell-based, Ovis aries, Erythrocyte; conditions: sheep red blood cells (erythrocytes)
Summary of the method: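 Sheep red blood cells (150 µL suspension) mixed with 50 µL of compound dilutions (5120-10 µg/mL), 1 h at 37 °C, then centrifuged. Supernatant read at 540 nm. Percent hemolysis calculated relative to RBC-only control (0%) and 0.1% Triton X-100 (100%).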

Staphylococcus aureus [17] = experiment: Induction of inner membrane permeabilization in Staphylococcus aureus ATCC 29213 at 10 to 20 ug/ml measured every 2 mins for 12 mins by propidium iodide staining-based fluorescence assay; assay type: functional, organism-based; summary of the method: as §6
Staphylococcus aureus [18] = experiment: Antibacterial activity against methicillin-resistant Staphylococcus aureus clinical isolate 1-may after 16 to 20 hrs by broth microdilution method; assay type: functional; summary of the method: as §3
Staphylococcus aureus [19] = experiment: Bactericidal activity against methicillin-resistant Staphylococcus aureus in presence of 50% sheep serum after 20 to 24 hrs; assay type: functional; conditions: read-out: MBC99.9; summary of the method: as §1
Staphylococcus aureus [20] = experiment: Induction of cytoplasmic membrane depolarization in Staphylococcus aureus ATCC 29213 at 10 to 20 ug/ml measured every 2 mins for 12 mins by DiSC35 dye-based fluorescence assay; assay type: functional, organism-based; summary of the method: as §7
Staphylococcus aureus [21] = experiment: Ratio of MBC99.9 for methicillin-resistant Staphylococcus aureus in presence of 50% sheep serum to MBC99.9 for methicillin-resistant Staphylococcus aureus ATCC 29213 in presence of 50% sheep plasma; assay type: functional; summary of the method: as §1
Staphylococcus aureus [22] = experiment: Antibacterial activity against methicillin-resistant Staphylococcus aureus clinical isolate 0831010 after 16 to 20 hrs by broth microdilution method; assay type: functional; summary of the method: as §3
Staphylococcus aureus [23] = experiment: Antibacterial activity against methicillin-resistant Staphylococcus aureus clinical isolate 20130911034sau after 16 to 20 hrs by broth microdilution method; assay type: functional; summary of the method: as §3
Staphylococcus aureus [24] = experiment: Antibacterial activity against methicillin-resistant Staphylococcus aureus clinical isolate 20131012632sau after 16 to 20 hrs by broth microdilution method; assay type: functional; summary of the method: as §3

Structure (SMILES): CCCCCCCC[N+](C)(C)CC(=O)Nc1ccc(C(=O)/C=C/c2ccccc2)cc1.[Cl-]
- Activity (Escherichia coli [1]): Active
- MBC (Staphylococcus aureus [2]): 128 mg/L
- MIC (Escherichia coli [3]): 2 mg/L
- MIC (Staphylococcus aureus [4]): 2 mg/L
- MIC (Enterococcus faecalis): 1 mg/L
- MIC (Staphylococcus aureus [5]): 1 mg/L
- MIC (Salmonella enterica): 4 mg/L
- MIC (Staphylococcus aureus [6]): 8 mg/L
- MIC (Staphylococcus aureus [7]): 1 mg/L
- MIC (Staphylococcus aureus [8]): 4 mg/L
- Activity (HeLa [9]): Non-Toxic
- Activity (Staphylococcus aureus [10]): 1 CFU/ml
- MIC (Staphylococcus aureus [11]): 0.5 mg/L
- Activity (HeLa [12]): Toxic
- Activity (Escherichia coli [13]): Active
- Activity (Escherichia coli [14]): Active
- Activity (Escherichia coli [15]): Active
- HC50 at 1 h [16]: 228 µg/mL
- Activity (Staphylococcus aureus [17]): Active
- MIC (Staphylococcus aureus [18]): 1 mg/L
- MBC (Staphylococcus aureus [19]): 32 mg/L
- Activity (Staphylococcus aureus [20]): Active
- Ratio (Staphylococcus aureus [21]): 2
- MIC (Staphylococcus aureus [22]): 1 mg/L
- MIC (Staphylococcus aureus [23]): 0.5 mg/L
- MIC (Staphylococcus aureus [24]): 4 mg/L
